High-throughput results from PubChem BioAssay.
Most compounds without a hit are left out; they make up all but 3.5% or so of the library.
MrgX1 allo act – positive allosteric modulators of MrgX1, primary screen, HEK293 cells, Fluo-4 calcium flux. Mas-related G-protein coupled receptor member X1 (Homo sapiens), Q96LB2. FDSS; active compounds read high. B-score at 10 µM. 310,000 tested, 0.63% active;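 active means plate-corrected calcium response at least 3 library SD above typical, normal starting fluorescence, not activating the receptor alone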;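 further: compound read alongside a low EC10 to EC30 dose of BAM8-22 agonist; peak minus trough fluorescence over baseline measured at the second addition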
Target sequence (Q96LB2 whole entry, looked up): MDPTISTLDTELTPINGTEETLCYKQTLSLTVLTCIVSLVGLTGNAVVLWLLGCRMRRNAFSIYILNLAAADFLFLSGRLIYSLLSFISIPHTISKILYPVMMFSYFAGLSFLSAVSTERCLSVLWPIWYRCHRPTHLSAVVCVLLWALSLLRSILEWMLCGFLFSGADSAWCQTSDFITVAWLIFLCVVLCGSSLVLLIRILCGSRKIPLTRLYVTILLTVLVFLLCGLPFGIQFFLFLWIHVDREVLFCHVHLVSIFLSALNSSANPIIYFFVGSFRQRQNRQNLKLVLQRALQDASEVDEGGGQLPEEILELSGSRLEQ
MrgX1 agonist – agonists of human MrgX1 receptor, primary screen, HEK293 cells, Fluo-4 calcium flux; Fluo-4 calcium fluorescence, agonist mode; active compounds read high; AID 588627, 2011; B-score at 10 µM; Mas-related G-protein coupled receptor member X1 (Homo sapiens), Q96LB2; 310,000 tested, 0.44% active;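 active means calcium response B-score plate-corrected fluorescence ratio at least 3 library SD, with starting fluorescence B-score inside 5 SD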
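Test system: HEK293 cells stably expressing human MrgX1 receptor; amount: 15,000 cells per well; doses: compound delivered in addition one of three; times: overnight plating before 1 h dye loading; detection: Fluo-4 NW calcium-flux fluorescence, kinetic read; read-out basis: B-scored fluorescence response ratio; controls: positive and negative controls per plate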
RGS4 pot – RGS4 potentiators or activators, primary screen, cell-based, HEK293 M3R inducible RGS4, calcium flux; 310,000 tested, 0.92% active; AID 463111, 2010; carbachol calcium flux Fluo4; active compounds read low; B-score at 10 µM;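 active means B-score of the integrated calcium signal more than 4 SD below the library mean, with starting fluorescence not abnormally high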;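 further: negative B-score means reduced calcium response which marks RGS4 activation or potentiation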
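System – HEK293 FlpIn-TREx cells, stable M3R, doxycycline-inducible RGS4 · Reagent – ECmax carbachol challenge · Times – compound preincubation 20 min at room temperature before agonist · Technique – Fluo4 fluorescence kinetic imaging of calcium · Measure – B score of integrated Fluo4 ratio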
MrgX1 antag – antagonists of human MrgX1 receptor, primary screen, HEK293 cells, Fluo-4 calcium flux; BAM8-22 antagonism; active compounds read low; B-score at 10 µM; 310,000 tested, 1.3% active; AID 588676, 2011;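 active means calcium-response B-score plate-corrected more than 3 library SD below zero, starting fluorescence within 5 deviations, no agonist response on first addition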;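 further: peak minus trough fluorescence over baseline after final BAM8-22 challenge near maximal dose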
RGS4 inh – RGS4 inhibitors, primary screen, cell-based, HEK293 M3R inducible RGS4, calcium flux. 310,000 tested, 0.45% active. Regulator of G-protein signaling 4 (Homo sapiens), P49798. AID 463165, 2010. B-score at 10 µM. Fluo-4 calcium flux; active compounds read high; triggered by carbachol at its EC20;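 active means B-score, a plate-corrected calcium signal, over three deviations above library mean, with baseline fluorescence within five deviations of library mean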;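 further: RGS4 expression induced by doxycycline in cells with stable M3 receptor; B-score is computed from the integrated fluorescence ratio over baseline after carbachol; higher B-score means a larger calcium signal and so more RGS4 inhibition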
Target sequence (P49798 whole entry, looked up): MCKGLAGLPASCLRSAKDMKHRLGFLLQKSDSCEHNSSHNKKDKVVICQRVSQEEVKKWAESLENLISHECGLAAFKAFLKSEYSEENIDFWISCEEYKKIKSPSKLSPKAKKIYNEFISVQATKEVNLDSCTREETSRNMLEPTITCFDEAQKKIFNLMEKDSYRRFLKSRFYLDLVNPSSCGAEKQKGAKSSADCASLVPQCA
MrgX1 antag conf – MrgX1 receptor antagonists, duplicate retest, confirmation, HEK293 cells, Fluo-4 calcium flux | BAM8-22 calcium flux; active compounds read low | remaining BAM8-22 calcium response % of control (active compounds read low), % at 10 µM | shares compounds with MrgX1 antag | 2,300 tested, 19% active;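 active means remaining agonist calcium response no higher than 100% minus 3 SD of agonist-only control wells, with starting fluorescence near control levels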;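 further: agonist BAM8-22 given at a near maximal EC90 to ECmax level; peak minus minimum fluorescence divided by baseline after agonist addition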
HEK293 Ca flux – nonspecific calcium signal in parental HEK293, confirmation, counter-screen for MrgX1 antagonist project, parental HEK293 cells, Fluo-4 calcium flux; shares compounds with MrgX1 antag; Fluo-4 calcium fluorescence, FDSS; fluorescence ratio F(max-min)/F0 at 10 µM; 4,000 tested, 2% active; AID 624111, 2012;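 active means duplicate-averaged calcium fluorescence ratio at least three times the standard deviation of buffer wells, a nonspecific response in parental cells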
HEK293 Ca counter – calcium response in parental HEK293 cells, primary screen, counter-screen for MrgX1 allosteric activator project, cell-based, Fluo-4 calcium flux, duplicate; shares compounds with MrgX1 antag; 4,000 tested, 0.4% active; fluorescence ratio F(max-min)/F0 at 10 µM; Fluo-4 fluorescence ratio; active compounds read high;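 active means calcium fluorescence ratio, averaged over duplicates, at least 3 SD of the buffer-well ratio, meaning a nonspecific response in receptor-free cells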;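 further: untransfected parental HEK293 lacking MrgX1 used as counterscreen for MrgX1 allosteric activators; fluorescence change taken during the second addition on a kinetic imager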
HEK293 Ca cntr2 – calcium response in parental HEK293 cells, primary screen, counter-screen for MrgX1 agonist project, cell-based, Fluo-4 calcium flux, duplicate, agonist mode; shares compounds with MrgX1 antag; Fluo-4 calcium fluorescence (FDSS); active compounds read high; 4,000 tested, 8.7% active; AID 624115, 2012; fluorescence ratio F(max-min)/F0 at 10 µM;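 active means calcium fluorescence ratio at least three times the spread of buffer wells, meaning a non-specific response in parental cells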
Large screens that a line does not name were inactive (follow-up assays come after a bar, where shown).

c1ccc(-c2nc(-c3ccncc3)no2)cc1	MrgX1 antag -7.6 | MrgX1 antag conf inactive | HEK293 Ca flux inactive | HEK293 Ca counter inactive | HEK293 Ca cntr2 inactive
Cn1cc(S(=O)(=O)N2CCCC2)cc1C(=O)NCCc1ccccc1	none
Cn1c(=O)c(=O)n(C)c2cc(N3CCCC3)c(NS(=O)(=O)c3ccc(Cl)cc3)cc21	none
O=C(COC(=O)c1cccnc1Nc1ccccc1F)NCCN1C(=O)CSC1=O	MrgX1 antag -12.3 | MrgX1 antag conf inactive | HEK293 Ca flux inactive | HEK293 Ca counter inactive | HEK293 Ca cntr2 inactive
Cc1cccc(N=C2NC(=O)S/C2=C\c2ccco2)c1	none
COc1ccc(OC)c(NC(=O)c2cc(-c3cc(Cl)ccc3O)n[nH]2)c1	none
COc1ccccc1-c1nnc(SCC(=O)OC(C)C)o1	MrgX1 antag -6.6 | MrgX1 antag conf inactive | HEK293 Ca flux inactive | HEK293 Ca counter inactive | HEK293 Ca cntr2 inactive
COc1ccc2c([N+](=O)[O-])c(Cl)[nH]c2c1	none
C=C1CCN([C@@H](C)C(=O)OCc2cccc(C)c2)S(=O)(=O)c2ccccc21	MrgX1 antag -11.4 | MrgX1 antag conf inactive | HEK293 Ca flux inactive | HEK293 Ca counter inactive | HEK293 Ca cntr2 inactive
CC(C)(Cc1cc(CC(C)(C)C(=O)O)cc(C(C)(C)C)c1)C(=O)O	MrgX1 antag -7.5 | MrgX1 antag conf inactive | HEK293 Ca flux inactive | HEK293 Ca counter inactive | HEK293 Ca cntr2 inactive
CSc1cccc(NC(=O)C2CCCN(S(=O)(=O)c3ccc(F)cc3)C2)c1 (configuration not stated)	MrgX1 antag -6.5 | MrgX1 antag conf 67% | HEK293 Ca flux inactive | HEK293 Ca counter inactive | HEK293 Ca cntr2 inactive
Cc1ccc(-n2c(-c3ccncc3)nnc2-c2cccs2)cc1	MrgX1 antag -5.7 | MrgX1 antag conf inactive | HEK293 Ca flux inactive | HEK293 Ca counter inactive | HEK293 Ca cntr2 inactive
O=C(CC(=O)NCc1ccccc1)NCc1ccccc1	none
CN1CCN(S(=O)(=O)c2ccc(N(C)Cc3cccs3)nc2)CC1	none
Oc1ccc(/C=N/n2cc(-c3ccccc3)[nH]c2=S)cc1	none
COc1ccc(-c2cc(C)no2)cc1S(=O)(=O)NCC(C)c1ccccc1 (configuration not stated)	MrgX1 antag -6.7 | MrgX1 antag conf inactive | HEK293 Ca flux inactive | HEK293 Ca counter inactive | HEK293 Ca cntr2 inactive
Cc1ccc(C(=O)NCC(=O)OCC(=O)N(CC(C)C)c2c(N)n(Cc3ccccc3)c(=O)[nH]c2=O)cc1	none
Cc1n[nH]c(C)c1CCc1nc2c3ccccc3nc(SCC(=O)Nc3ccccc3F)n2n1	MrgX1 antag -7 | MrgX1 antag conf inactive | HEK293 Ca flux inactive | HEK293 Ca counter inactive | HEK293 Ca cntr2 inactive
COc1ccc(-c2cnc[nH]2)cc1	none
COc1cccc(CN(C)C(=O)c2cc(COc3c(F)cccc3F)on2)c1	none
Cc1ccc(N2CCN(S(=O)(=O)c3ccc4c(c3)n(C)c(=O)c(=O)n4C)CC2C)cc1 (configuration not stated)	none
S=C(Nc1ccccc1)Nc1cccc(Br)c1	MrgX1 antag -5.41 | MrgX1 antag conf 63.3% | HEK293 Ca flux inactive | HEK293 Ca counter inactive | HEK293 Ca cntr2 inactive
CCCc1cc(=O)[nH]c(SCCN2C(=O)c3ccccc3C2=O)n1	MrgX1 antag -5.3 | MrgX1 antag conf inactive | HEK293 Ca flux inactive | HEK293 Ca counter inactive | HEK293 Ca cntr2 inactive
COC(=O)c1cc(C#N)c(OC)nc1C	MrgX1 antag -5.1 | MrgX1 antag conf inactive | HEK293 Ca flux inactive | HEK293 Ca counter inactive | HEK293 Ca cntr2 inactive
CCOP(=O)(OCC)/C(C#N)=C/c1c[nH]c2ccccc12	none
COc1ccc(CC(=O)NCc2cccs2)cc1	MrgX1 antag -6.6 | MrgX1 antag conf inactive | HEK293 Ca flux inactive | HEK293 Ca counter inactive | HEK293 Ca cntr2 inactive
CCN(C(=O)COC(=O)/C(C#N)=C/c1ccc(OC)cc1)C1CCS(=O)(=O)C1 (configuration not stated)	none
Cc1cc(NC(=O)c2cccnc2)ccc1Br	MrgX1 antag -7.5 | MrgX1 antag conf inactive | HEK293 Ca flux inactive | HEK293 Ca counter inactive | HEK293 Ca cntr2 inactive
O=C(Nc1ccc(NC(=O)c2cccs2)cc1)c1cccnc1	MrgX1 antag -5.8 | MrgX1 antag conf inactive | HEK293 Ca flux inactive | HEK293 Ca counter inactive | HEK293 Ca cntr2 inactive
CCCOc1ccc(/C=C2/C(=O)ON=C2C)cc1OCC	none
COCc1cc(C)nc(NC2CCCCC2)c1C#N	none (no result: RGS4 pot, RGS4 inh)
O=C(Cn1cnc2ccccc21)N/N=C/c1cccc([N+](=O)[O-])c1	none
Cc1ccc(NC(=O)CN2C(=O)NC3(CCCc4ccccc43)C2=O)c([N+](=O)[O-])c1 (configuration not stated)	none
COc1cccc(C(=O)O/N=C/c2ccc(Sc3ccc(C)cc3)nc2)c1	none
Cc1ccc(C)c(S(=O)(=O)N2CCN(C(=O)c3cccnc3)CC2)c1	MrgX1 antag -11 | MrgX1 antag conf inactive | HEK293 Ca flux inactive | HEK293 Ca counter inactive | HEK293 Ca cntr2 inactive
O=C(CCC1CCCC1)NCCCN1CCOCC1	MrgX1 antag -6.9 | MrgX1 antag conf inactive | HEK293 Ca flux inactive | HEK293 Ca counter inactive | HEK293 Ca cntr2 inactive
